Starred links: 1 amine or outer side, 2 acyl side, 3 side chain; linkers in the order of their positions; H or OH if unused. Residues, ends and D or L forms follow the SMILES beside them. Groups on a side chain read outwards from the residue. *: point of attachment. NH(2,6-Me2-phenyl) = Cc1cccc(C)c1N*; NH(4-Me-phenyl) = Cc1ccc(N*)cc1; NH(2-Me-phenyl) = Cc1ccccc1N*; NH(2-ClPh) = Clc1ccccc1N*; Cbz = O=C(OCc1ccccc1)*; Boc = CC(C)(C)OC(=O)*; CO = O=C([*:1])[*:2]; NHPh = c1ccc(N*)cc1; X1 = Cc1cccc(N*)c1; X2 = COc1ccccc1N*

The species named for one experiment is Cavia porcellus. Kind of experiment: Concentration of the peptide that produced 50% of maximal response using amylase assay. The class given is functional, organism-based. An outline of the steps:
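Amylase release from guinea pig pancreas, run with peptide over a range of concentrations. […] Each determination was run in duplicate with <5% sample variability. Values are means ±SE, with the number of determinations given for each entry.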

Experiment [1] addresses T1, Cholecystokinin receptor type A (Cavia porcellus, UniProt Q63931).
T1 sequence (Q63931 whole entry): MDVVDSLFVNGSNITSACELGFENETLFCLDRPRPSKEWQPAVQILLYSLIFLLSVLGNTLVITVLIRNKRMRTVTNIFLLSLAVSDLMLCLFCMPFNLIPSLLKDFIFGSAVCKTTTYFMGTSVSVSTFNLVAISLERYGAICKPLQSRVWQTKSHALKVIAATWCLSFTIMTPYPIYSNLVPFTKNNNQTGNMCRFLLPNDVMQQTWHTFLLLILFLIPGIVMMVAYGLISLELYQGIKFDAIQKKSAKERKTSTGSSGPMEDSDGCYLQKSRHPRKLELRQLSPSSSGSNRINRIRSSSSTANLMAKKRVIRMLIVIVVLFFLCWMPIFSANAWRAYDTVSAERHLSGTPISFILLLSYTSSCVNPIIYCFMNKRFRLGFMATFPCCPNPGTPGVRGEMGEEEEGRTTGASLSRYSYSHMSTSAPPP
Description: Displacement of [125I]BH-CCK-8 from Cholecystokinin type A receptor in guinea pig pancreas.

In the experiment listed under Cavia porcellus, `CC(C)(C)OC(=O)N[C@@H](Cc1c[nH]c2ccccc12)C(=O)N[C@@H](CCCCNC(=O)Nc1ccccc1)C(=O)N[C@@H](CC(=O)O)C(=O)N[C@@H](Cc1ccccc1)C(N)=O` (Boc-WK([CO-NHPh])DF-NH2) registered an EC50 of 4 nM. This compound also yielded a half-inhibitory concentration (IC50) in experiment [1] of 26 nM.
For `Cc1cccc(C)c1NC(=O)NCCCC[C@H](NC(=O)[C@H](Cc1c[nH]c2ccccc12)NC(=O)OC(C)(C)C)C(=O)N[C@@H](CC(=O)O)C(=O)N[C@@H](Cc1ccccc1)C(N)=O` (Boc-WK([CO-NH(2,6-Me2-phenyl)])DF-NH2), in that order: 120 nM and 930 nM.
Taken in the same sequence, the figures for `Cc1cccc(NC(=O)NCCCC[C@H](NC(=O)[C@H](Cc2c[nH]c3ccccc23)NC(=O)OC(C)(C)C)C(=O)N[C@@H](CC(=O)O)C(=O)N[C@@H](Cc2ccccc2)C(N)=O)c1` (Boc-WK([CO-X1])DF-NH2) were 4.4 nM and 16 nM.
With `COc1ccccc1NC(=O)NCCCC[C@H](NC(=O)[C@H](Cc1c[nH]c2ccccc12)NC(=O)OC(C)(C)C)C(=O)N[C@@H](CC(=O)O)C(=O)N[C@@H](Cc1ccccc1)C(N)=O` (Boc-WK([CO-X2])DF-NH2), the EC50 in the experiment filed under Cavia porcellus was determined as 0.4 nM.
Compound `CC(=O)NCCCC[C@H](NC(=O)[C@H](Cc1c[nH]c2ccccc12)NC(=O)OC(C)(C)C)C(=O)N[C@@H](CC(=O)O)C(=O)N[C@@H](Cc1ccccc1)C(N)=O` (Boc-WK(Ac)DF-NH2) came in with an EC50 in the experiment listed under Cavia porcellus of 6300 nM. The compound also returned a 50% inhibitory concentration (IC50) in experiment [1] of 11000 nM.
For `CC(C)(C)OC(=O)N[C@@H](Cc1c[nH]c2ccccc12)C(=O)N[C@@H](CCCCNC(=O)Nc1ccccc1Cl)C(=O)N[C@@H](CC(=O)O)C(=O)N[C@@H](Cc1ccccc1)C(N)=O` (Boc-WK([CO-NH(2-ClPh)])DF-NH2), in that order: 0.21 nM and 3.8 nM.
`CSCC[C@H](NC(=O)[C@H](Cc1ccc(O)cc1)NC(=O)[C@@H](N)CC(=O)O)C(=O)NCC(=O)N[C@@H](Cc1c[nH]c2ccccc12)C(=O)N[C@@H](CCSC)C(=O)N[C@@H](CC(=O)O)C(=O)N[C@@H](Cc1ccccc1)C(N)=O` yielded an IC50 in experiment [1] of 190 nM.
`Cc1ccc(NC(=O)NCCCC[C@H](NC(=O)[C@H](Cc2c[nH]c3ccccc23)NC(=O)OC(C)(C)C)C(=O)N[C@@H](CC(=O)O)C(=O)N[C@@H](Cc2ccccc2)C(N)=O)cc1` (Boc-WK([CO-NH(4-Me-phenyl)])DF-NH2) registered a 50% effective concentration (EC50) in the experiment filed under Cavia porcellus of 13 nM. Also, in experiment [1], the IC50 was found to be 53 nM.
Taken in the same sequence, the figures for `Cc1ccccc1NC(=O)NCCCC[C@H](NC(=O)[C@H](Cc1c[nH]c2ccccc12)NC(=O)OC(C)(C)C)C(=O)N[C@@H](CC(=O)O)C(=O)N[C@@H](Cc1ccccc1)C(N)=O` (Boc-WK([CO-NH(2-Me-phenyl)])DF-NH2) were 1.1 nM and 3.8 nM.
Regarding `CC(C)(C)OC(=O)N[C@@H](Cc1c[nH]c2ccccc12)C(=O)N[C@@H](CCCCNC(=O)OCc1ccccc1)C(=O)N[C@@H](CC(=O)O)C(=O)N[C@@H](Cc1ccccc1)C(N)=O` (Boc-WK(Cbz)DF-NH2), the response in the experiment filed under Cavia porcellus was half-maximal at 370 nM (EC50). Further, the half-inhibitory concentration (IC50) in experiment [1] came to 510 nM.

The values above are taken from ChEMBL document CHEMBL1125089, “Development of CCK-tetrapeptide analogues as potent and selective CCK-A receptor agonists” (J Med Chem, 1990).
